# Bioassay records: PubChem, Johns Hopkins Ion Channel Center
# KCNK3 inh – human KCNK3 channel inhibitors, primary screen, CHO cells, FluxOR thallium flux, B-score; B-score at 10 µM; Potassium channel subfamily K member 3 (Homo sapiens), O14649; 340,000 tested, 0.84% active; AID 602410, 2012; FluxOR fluorescence; hits give low values;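 active = B-score under library mean minus 4 SD, starting fluorescence ratio at most library mean plus 5 SD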;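 also: more negative B-score means stronger inhibition of thallium flux through KCNK3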
# hERG rescue – hERG rescue from dofetilide block, primary screen, cell-based, CHO-hERG, FluxOR thallium flux, dofetilide IC70 | activation (rescue from dofetilide block), less the hit threshold, % at 10 µM | AID 1511, 2009 | 310,000 tested, 0.51% active | dofetilide IC70 present | Voltage-gated inwardly rectifying potassium channel KCNH2 (Homo sapiens), Q12809;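 active = activation above the mean of controls blocked by dofetilide plus 5 SD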;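 also: thallium influx through hERG after potassium depolarization seen as dye fluorescence rise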
# KCNQ1 pot – potentiators or activators of KCNQ1 channel, primary screen, cell-based, thallium flux, high-throughput | Potassium voltage-gated channel subfamily KQT member 1 (Homo sapiens), P51787 | CHO-K1 KCNQ1, thallium flux FluxOR fluorescence; hits give high values | B-score at 10 µM | 310,000 tested, 0.35% active | AID 2648, 2010;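 active = fluorescence ratio B-score, a plate-corrected score, at least three library SD, with initial intensity B-score within 5 SD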
# Target sequence (P51787 whole entry, looked up): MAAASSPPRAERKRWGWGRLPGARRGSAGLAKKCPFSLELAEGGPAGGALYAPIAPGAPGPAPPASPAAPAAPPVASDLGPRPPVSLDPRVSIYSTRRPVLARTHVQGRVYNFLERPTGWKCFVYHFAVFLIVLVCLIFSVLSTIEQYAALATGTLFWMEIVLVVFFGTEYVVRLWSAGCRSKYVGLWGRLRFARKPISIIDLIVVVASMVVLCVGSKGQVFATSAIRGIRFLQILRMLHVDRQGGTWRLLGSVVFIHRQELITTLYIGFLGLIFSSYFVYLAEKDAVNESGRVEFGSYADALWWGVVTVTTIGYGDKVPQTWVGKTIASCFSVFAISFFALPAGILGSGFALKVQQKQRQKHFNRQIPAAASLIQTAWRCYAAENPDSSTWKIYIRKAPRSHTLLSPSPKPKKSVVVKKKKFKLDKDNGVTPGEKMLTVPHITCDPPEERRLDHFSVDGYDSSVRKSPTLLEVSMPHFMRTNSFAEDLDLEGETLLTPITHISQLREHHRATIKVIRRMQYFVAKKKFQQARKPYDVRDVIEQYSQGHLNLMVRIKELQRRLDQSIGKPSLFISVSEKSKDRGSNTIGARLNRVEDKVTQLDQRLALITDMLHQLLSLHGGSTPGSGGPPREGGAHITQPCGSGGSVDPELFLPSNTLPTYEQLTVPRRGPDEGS
#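 Schedule – 37 °C overnight plating, 90-min dark dye load, 20-min compound pretreatment · System – stable KCNQ1 CHO-K1 line · Probe or stimulus – thallium- and potassium-containing depolarizing buffer · Measured by – kinetic FluxOR fluorescence, 10 s baseline plus 110 s post-stimulus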
# KCNQ1 inh – inhibitors of human KCNQ1 channel, primary screen, cell-based, thallium flux, high-throughput; Potassium voltage-gated channel subfamily KQT member 1 (Homo sapiens), P51787; CHO-K1 KCNQ1, FluxOR thallium flux fluorescence; hits give high values; B-score at 10 µM; 310,000 tested, 1.3% active; AID 2642, 2010;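 active = compounds whose thallium flux B-score, printed positive for inhibition, exceeds three library SD while starting fluorescence stays within three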;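 also: channel opened by potassium depolarization with thallium stimulus after 20 min compound exposure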
# KCNK9 block – KCNK9 potassium channel inhibitors, primary screen, HEK293 cells, thallium flux; B-score at 10 µM; AID 488922, 2010; Potassium channel subfamily K member 9 (Homo sapiens), Q9NPC2; 310,000 tested, 1.2% active; FluxOR thallium flux fluorescence; hits give low values;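 active = ratio B-score over 3 SD below the library mean, with starting fluorescence within 5 SD of its mean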;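 also: negative B-score means less thallium flux so channel inhibition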
# KCNK9 inh conf – KCNK9 potassium channel inhibitors, confirmation, HEK293 cells, thallium flux, duplicate; shares compounds with KCNK9 block; FluxOR thallium flux fluorescence; inhibition, % at 10 µM; 4,900 tested, 43% active;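 active = thallium signal inhibited by more than 5 SD of the compound-free buffer control wells, on both duplicate plates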;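 also: 0% = assay buffer control wells without compound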
# Kir21 sel – mouse Kir2.1 channel inhibition, confirmation, selectivity assay for KCNK9 modulator project, cell-based, HEK293, thallium flux. Kir2.1 cells, FluxOR thallium flux fluorescence. inhibition, % at 10 µM. 4,900 tested, 4% active. shares compounds with KCNK9 block;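 active = thallium signal drop more than 5 SD beyond the mean of the no-compound control wells, seen in both duplicate plates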;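 also: signal is fluorescence rise after thallium addition divided by baseline fluorescence; plate controls were assay buffer only for no effect and full block by chlorpromazine control for full effect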
# HEK293 Tl ctr – thallium flux in non-induced HEK293 cells, confirmation, counter-screen for KCNK9 inhibitor project, cell-based, second counter screen, non-induced KCNK9-HEK293. shares compounds with KCNK9 block. FluxOR thallium flux. inhibition, % at 10 µM. 4,900 tested, 40% active. AID 492997, 2010;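 active = thallium signal drop beyond 5 SD of the untreated control mean, on both duplicate plates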;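 also: plate controls were buffer only IC0 wells for no effect and SID17386958 at its maximal inhibitory level for full effect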
# KCNK3 inh conf – retest of human KCNK3 channel inhibitors, confirmation, CHO cells, FluxOR thallium flux, triplicate | shares compounds with KCNK3 inh | FluxOR fluorescence; 0% buffer, 100% carvedilol maximal block | ratio percent of control, % at 10 µM | 2,400 tested, 99% active | AID 651638, 2012;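 active = ratio percent of control, averaged over triplicates, above buffer control mean plus 5 SD, cut at about 64% in these data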;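 also: ratio is the fluorescence rise from min to max over baseline after thallium stimulus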
# KCNK3 noninduced – thallium flux inhibition in non-induced cells, primary screen, counter-screen for KCNK3 inhibitor project, cell-based, non-induced KCNK3 line, FluxOR thallium, triplicate; shares compounds with KCNK3 inh; non-induced KCNK3 parental cells; hits give low values; thallium flux ratio (lower = more inhibition) at 10 µM; 2,400 tested, 40% active; AID 651747, 2012;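 active = thallium flux ratio, averaged over three wells, more than 5 SD below the buffer control mean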;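 also: host cells are CHO cells without KCNK3 induction; ratio is peak minus trough fluorescence over baseline then normalized to buffer controls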
# * hit, by the source's call; i = inactive; · = not tested or not shown. In the library only some 3.1% were active in any assay of this set; here they are far more common.
SMILES,KCNK3 inh,hERG rescue,KCNQ1 pot,KCNQ1 inh,KCNK9 block,KCNK9 inh conf,Kir21 sel,HEK293 Tl ctr,KCNK3 inh conf,KCNK3 noninduced
Cc1ccccc1-n1c(=O)c2ccccc2n2nnnc12,i,-8,i,i,i,·,·,·,·,·
Cc1ccc(NC(=O)C2CCN(S(=O)(=O)c3ccc4c(c3)OCCCO4)CC2)nc1,i,-5,i,i,i,·,·,·,·,·
S=C(NC1CCCCC1)N(CCc1nc2ccccc2[nH]1)C1CCCC1,-10*,-14,i,i,i,i,i,i,118*,0.13*
Cc1ccc(C(=O)COC(=O)CNC(=O)Cc2ccccc2)cc1[N+](=O)[O-],i,-2,i,i,i,·,·,·,·,·
CCCCCCC(NC(=O)Cc1ccc2ccccc2c1)C(=O)O (stereo not drawn),i,·,·,·,·,·,·,·,·,·
CC(C)c1ccc(NC(=S)Nc2cccc3ccccc23)cc1,-8.9*,-8,i,i,i,·,·,·,105*,i
CCC(=O)c1ccccc1OCCCN1CCC(Cc2ccccc2)CC1,-10*,-17,i,i,i,i,i,i,88*,0.13*
Cc1ccc(C(c2ccc(C)o2)c2cccc([N+](=O)[O-])c2O)o1,-9.8*,-18,i,i,-11*,26%*,i,i,114*,0.15*
Cn1c(CSc2ccccc2)c(C#N)c2ccccc21,-11*,-2,i,i,i,·,·,·,105*,0.16*
Oc1ccccc1-c1nc(N2CCN(Cc3ccccc3)CC2)c2ccccc2n1,-12*,-4,i,i,-7.1*,·,·,·,100*,i
Cc1cccc(C(=O)OCC(=O)N2CCCCCC2)c1,i,·,·,·,·,·,·,·,·,·
COC(=O)c1cc(C)sc1NC(=S)N1CCN(CCc2ccccc2)CC1,-10*,-17,i,i,i,i,i,i,104*,i
O=C(N/N=C/c1cccc(Oc2ccccc2)c1)c1cccc(Br)c1,-11*,5.6*,i,i,-11*,54%*,i,26%*,99*,0.16*
Cc1nn2c(-c3ccncc3)nnc2c2ccccc12,i,-3,i,i,i,·,·,·,·,·
O=C(Nc1ccc(Cl)c(S(=O)(=O)N2CCOCC2)c1)c1cc(-c2ccccn2)nc2ccccc12,-8.8*,-21,i,i,-9.5*,i,i,i,123*,i
O=C(c1ccc(C(F)(F)F)cc1)C1CCCN(Cc2cccn2-c2ncccn2)C1 (stereo not drawn),i,-16,i,i,i,i,i,i,·,·
